Data taken from ChEMBL document CHEMBL2321751, “Optimization of chloronitrobenzamides (CNBs) as therapeutic leads for human African trypanosomiasis (HAT)” (J Med Chem, 2013).
Values after ≈ are worked out from the molar mass of the structure shown.

What was measured:
HepG2 = experiment: Cytotoxicity against human HepG2 cells after 72 hrs by Cell Titre Glo assay; format: cell-based; settings: HepG2, 72 h
In short: (§1)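 Human cells grown to 80% confluence were plated in 384-well format and received compound dilutions by pin tool. After 72 h at 37 °C in 5% CO2, viability was measured by CellTiter-Glo luminescence.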

Raji = experiment: Cytotoxicity against human Raji cells after 72 hrs by Cell Titre Glo assay; format: cell-based; in short: as §1
[1] = Kinetic solubility of the compound in PBS buffer at pH 7.4 after 18 hrs by UV spectrophotometric analysis; format: physicochemical; settings: for solubility kinetic at 18 h: PBS buffer, pH 7.4, read-out: Kinetic_solubility
In short: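 Compound from a 10 mM stock was added to PBS pH 7.4 and left 18 h at room temperature. The suspension was filtered, and the filtrate was mixed 1:1 with 1-propanol. Solubility was derived from UV spectrum AUC (250–500 nm) relative to a 1-propanol/PBS reference. Run in triplicate.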

[2] = Permeability of the compound at pH 7.4 by PAMPA; format: ADME; settings: for Papp: PAMPA, read-out: permeability; for permeability: pampa, BLD = below limit of detection
In short: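 Compound (10 mM DMSO stock) was diluted in system solution buffer pH 7.4 and placed in the donor chamber of a PAMPA sandwich whose membrane was coated with GIT lipid. Acceptor buffer filled the acceptor chamber, and the assembly was stirred for 30 min. Donor and acceptor UV spectra (250–500 nm) were compared with a reference to give the permeability coefficient. Run in triplicate.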

[3] = tested on: Trypanosoma brucei brucei; experiment: Antitrypanosomal activity against Trypanosoma brucei brucei 221 after 48 hrs by Cell Titre Glo assay; format: functional, organism-based; settings: Trypanosoma brucei, 221, 48 h
In short: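 Bloodstream-form parasites grown in HMI-9 with 10% heat-inactivated FBS, 10% Serum Plus and penicillin/streptomycin at 37 °C, 5% CO₂, to 1 × 10⁶ cells/mL. Diluted to 1 × 10⁴ cells/mL, then dosed with a DMSO dilution series by pin transfer. Incubated 48 h at 37 °C, 5% CO₂. Viability read by CellTiter-Glo luminescence. EC₅₀ from a variable-slope sigmoidal fit. Mean of six replicates, errors as 95% CI.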

BJ = experiment: Cytotoxicity against human BJ cells after 72 hrs by Cell Titre Glo assay; format: cell-based; in short: as §1
HEK293 = experiment: Cytotoxicity against HEK293 cells after 72 hrs by Cell Titre Glo assay; format: cell-based; settings: Homo sapiens, HEK293, 72 h; in short: as §1

Structure (SMILES)	solubility kinetic at 18 h [1]	Papp [2]	EC50 [3]	permeability [2]	Kinetic_solubility ([1]; buffer, pH 7.4, 18 h, BLD = below limit of detection)	EC50 (HepG2)	EC50 (Raji)	EC50 (BJ)	EC50 (HEK293)
COc1ccc(NC(=O)c2cc([N+](=O)[O-])ccc2Cl)cc1-c1nc2ccccc2s1	0.26 µM (≈ 0.114 µg/mL)	–	3.6 µM	BLD	–	> 25 µM	> 25 µM	> 25 µM	> 25 µM
Cc1cc(NC(=O)c2cc([N+](=O)[O-])ccc2Cl)cc(-c2nc3ccccc3s2)c1O	0.43 µM (≈ 0.189 µg/mL)	48 ×10⁻⁶ cm/s	> 10 µM	–	–	> 25 µM	> 25 µM	> 25 µM	> 25 µM
O=C(Nc1ccc(O)c(-c2nc3ccccc3s2)c1)c1cc([N+](=O)[O-])ccc1Cl	0.023 µM (≈ 0.00979 µg/mL)	–	> 33 µM	BLD	–	> 25 µM	> 25 µM	> 25 µM	> 25 µM
O=C(Nc1cccc(-c2nc3ccccc3s2)c1)c1cc([N+](=O)[O-])c(O)cc1Cl	2.2 µM (≈ 0.937 µg/mL)	307 ×10⁻⁶ cm/s	> 33 µM	–	–	> 25 µM	> 25 µM	> 25 µM	> 25 µM
O=C(Nc1nc2ccc(F)cc2s1)c1cc([N+](=O)[O-])ccc1Cl	0.57 µM (≈ 0.2 µg/mL)	10 ×10⁻⁶ cm/s	5.6 µM	–	–	> 27 µM	> 27 µM	> 27 µM	> 27 µM
O=C(Nc1nc2ccc(Cl)cc2s1)c1cc([N+](=O)[O-])ccc1Cl	1.2 µM (≈ 0.442 µg/mL)	138 ×10⁻⁶ cm/s	8.1 µM	–	–	> 27 µM	> 27 µM	> 27 µM	> 27 µM
O=C(Nc1nc2c(Cl)cccc2s1)c1cc([N+](=O)[O-])ccc1Cl	0.72 µM (≈ 0.265 µg/mL)	242 ×10⁻⁶ cm/s	12 µM	–	–	> 27 µM	15 µM	> 27 µM	> 27 µM
O=C(Nc1ccccc1-c1nc2ccccc2s1)c1cc([N+](=O)[O-])ccc1Cl	–	–	> 33 µM	–	–	> 27 µM	> 27 µM	> 27 µM	> 27 µM
O=C(CNc1ccc(-c2nc3ccccc3s2)cc1)c1cc([N+](=O)[O-])ccc1Cl	–	–	> 16 µM	–	–	> 27 µM	> 27 µM	> 27 µM	> 27 µM
O=C(Nc1cccc(-c2nc3ccccc3[nH]2)c1)c1cc([N+](=O)[O-])ccc1Cl	1.4 µM (≈ 0.55 µg/mL)	352 ×10⁻⁶ cm/s	26 µM	–	–	> 27 µM	20.7 µM	> 27 µM	> 27 µM
O=C(Nc1ccc(Cl)cc1)c1cc([N+](=O)[O-])ccc1Cl	–	–	–	–	–	> 27 µM	> 27 µM	> 27 µM	> 27 µM

The remaining compounds from weak to strong by EC50 [3], led by results:

solubility kinetic at 18 h [1]	Papp [2]	EC50 [3]	permeability [2]	Kinetic_solubility ([1]; buffer, pH 7.4, 18 h, BLD = below limit of detection)	Structure (SMILES)	EC50 (HepG2)	EC50 (Raji)	EC50 (BJ)	EC50 (HEK293)
0.78 µM (≈ 0.295 µg/mL)	3 ×10⁻⁶ cm/s	3.5 µM	–	–	O=C(Nc1nc(-c2cccc(F)c2)cs1)c1cc([N+](=O)[O-])ccc1Cl	18 µM	11 µM	24 µM	8.7 µM
0.12 µM (≈ 0.0423 µg/mL)	26 ×10⁻⁶ cm/s	1.9 µM	–	–	O=C(Nc1ccc(-c2ccccc2)cc1)c1cc([N+](=O)[O-])ccc1Cl	> 27 µM	> 27 µM	> 27 µM	> 27 µM
0.41 µM (≈ 0.145 µg/mL)	–	1.2 µM	BLD	–	O=C(Nc1cccc(-c2ccccc2)c1)c1cc([N+](=O)[O-])ccc1Cl	> 27 µM	> 27 µM	> 27 µM	22 µM
6.7 µM (≈ 3.24 µg/mL)	< 1 ×10⁻⁶ cm/s	0.8 µM	–	–	O=C(O)COc1cc(Cl)c(C(=O)Nc2cccc(-c3nc4ccccc4s3)c2)cc1[N+](=O)[O-]	> 25 µM	> 25 µM	> 25 µM	> 25 µM
–	< 1 ×10⁻⁶ cm/s	0.73 µM	–	BLD	Cc1ccc(-c2nc3ccccc3s2)cc1NC(=O)c1cc([N+](=O)[O-])c(N2CCCCC2)cc1Cl	> 25 µM	> 25 µM	> 25 µM	> 25 µM
0.17 µM (≈ 0.0988 µg/mL)	< 1 ×10⁻⁶ cm/s	0.72 µM	–	–	COC(=O)C1CCN(c2cc(Cl)c(C(=O)Nc3cc(-c4nc5ccccc5s4)ccc3OC)cc2[N+](=O)[O-])CC1	> 25 µM	> 25 µM	> 25 µM	> 25 µM
0.21 µM (≈ 0.119 µg/mL)	5 ×10⁻⁶ cm/s	0.64 µM	–	–	COc1ccc(-c2nc3ccccc3s2)cc1NC(=O)c1cc([N+](=O)[O-])c(N2CCC(C(=O)O)CC2)cc1Cl	> 25 µM	> 25 µM	> 25 µM	> 25 µM
0.19 µM (≈ 0.0969 µg/mL)	10 ×10⁻⁶ cm/s	0.52 µM	–	–	CCOC(=O)Cc1cc(Cl)c(C(=O)Nc2cc(-c3nc4ccccc4s3)ccc2C)cc1[N+](=O)[O-]	> 25 µM	> 25 µM	> 25 µM	> 25 µM
0.59 µM (≈ 0.325 µg/mL)	17 ×10⁻⁶ cm/s	0.5 µM	–	–	Cc1ccc(-c2nc3ccccc3s2)cc1NC(=O)c1cc([N+](=O)[O-])c(N2CCC(C(=O)O)CC2)cc1Cl	> 25 µM	> 25 µM	> 25 µM	> 25 µM
0.03 µM (≈ 0.014 µg/mL)	< 1 ×10⁻⁶ cm/s	0.47 µM	–	–	Cc1ccc(-c2nc3ccccc3s2)cc1NC(=O)c1cc([N+](=O)[O-])c(N(C)C)cc1Cl	> 25 µM	> 25 µM	> 25 µM	> 25 µM
0.01 µM (≈ 0.0044 µg/mL)	12 ×10⁻⁶ cm/s	0.33 µM	–	–	COc1cc(Cl)c(C(=O)Nc2cccc(-c3nc4ccccc4s3)c2)cc1[N+](=O)[O-]	> 25 µM	> 25 µM	> 25 µM	> 25 µM
0.41 µM (≈ 0.182 µg/mL)	3 ×10⁻⁶ cm/s	0.32 µM	–	–	O=C(Nc1ccc(Cl)c(-c2nc3ccccc3s2)c1)c1cc([N+](=O)[O-])ccc1Cl	> 25 µM	> 25 µM	> 25 µM	> 25 µM
0.1 µM (≈ 0.0444 µg/mL)	–	0.24 µM	BLD	–	O=C(Nc1cc(-c2nc3ccccc3s2)ccc1Cl)c1cc([N+](=O)[O-])ccc1Cl	> 25 µM	> 25 µM	> 25 µM	> 25 µM
0.09 µM (≈ 0.0381 µg/mL)	105 ×10⁻⁶ cm/s	0.22 µM	–	–	Cc1cc(NC(=O)c2cc([N+](=O)[O-])ccc2Cl)cc(-c2nc3ccccc3o2)c1O	> 25 µM	> 25 µM	> 25 µM	> 25 µM
0.27 µM (≈ 0.111 µg/mL)	366 ×10⁻⁶ cm/s	0.17 µM	–	–	O=C(Nc1ccc(F)c(-c2nc3ccccc3o2)c1)c1cc([N+](=O)[O-])ccc1Cl	> 25 µM	> 25 µM	> 25 µM	> 25 µM
0.09 µM (≈ 0.0381 µg/mL)	274 ×10⁻⁶ cm/s	0.12 µM	–	–	COc1ccc(-c2nc3ccccc3o2)cc1NC(=O)c1cc([N+](=O)[O-])ccc1Cl	> 25 µM	> 25 µM	> 25 µM	> 25 µM
0.31 µM (≈ 0.126 µg/mL)	–	0.02 µM	BLD	–	Cc1ccc(-c2nc3ccccc3o2)cc1NC(=O)c1cc([N+](=O)[O-])ccc1Cl	> 14 µM	> 14 µM	> 14 µM	> 14 µM
